{"source": "ChEMBL document CHEMBL1154855", "about": "(Eur J Med Chem, 2010)", "key": {"[1]": {"system": "Human immunodeficiency virus 1", "assay": "Antiviral activity against HIV1 3B-infected in human MT4 cells assessed as protection from virus-induced cytopathogenicity after 5 days by MTT assay", "assay_type": "functional, organism-based", "conditions": "Human immunodeficiency virus 1, 3B, MT4, 120 h", "in_short": "(§1)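 MT-4 cells at 3 × 10^4 per well were infected with HIV (IIIB or ROD) at 50% cell culture infective doses. Graded compound concentrations were added immediately after infection. Plates were incubated for 5 days at 37 °C and viable cells were counted by MTT.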"}, "[2]": {"system": "Human immunodeficiency virus 2", "assay": "Antiviral activity against HIV2 ROD infected in human MT4 cells assessed as protection from virus-induced cytopathogenicity after 5 days by MTT assay", "assay_type": "functional, organism-based", "conditions": "Human immunodeficiency virus 2, ISOLATE ROD, MT4, 120 h", "in_short": "as §1"}, "[3]": {"assay": "Cytotoxicity against HIV2 ROD infected human MT4 cells by MTT assay", "assay_type": "cell-based", "conditions": "MT4 cells infected with HIV-2 ROD", "in_short": "(§2)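 MT-4 cells (3 × 10^4 per well) were cultured in microdilution trays with various concentrations of compound, then incubated 5 days at 37 °C, and viable cell number was read by MTT.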"}, "[4]": {"assay": "Selectivity index, ratio of CC50 for HIV2 ROD infected human MT4 cells to IC50 for […] ROD", "assay_type": "functional"}, "[5]": {"system": "HeLa", "assay": "Cytotoxicity against VSV infected human HeLa cells by trypan blue exclusion method", "assay_type": "cell-based", "conditions": "hela", "in_short": "(§3)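 Uninfected confluent cultures were run in parallel with the infected cultures. Medium was replaced by 1 ml maintenance medium with serial compound concentrations; cell controls received no compound. Cultures were incubated at 37 °C. After 2 and 7 days, compound was withdrawn and viability was determined by trypan blue exclusion.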"}, "[6]": {"system": "HeLa", "assay": "Cytotoxicity against Human coxsackievirus B4 infected human HeLa cells by trypan blue exclusion method", "assay_type": "cell-based", "conditions": "hela", "in_short": "as §3"}, "[7]": {"system": "HeLa", "assay": "Cytotoxicity against Respiratory syncytial virus infected human HeLa cells by trypan blue exclusion method", "assay_type": "cell-based", "conditions": "hela", "in_short": "as §3"}, "[8]": {"system": "HEL", "assay": "Cytotoxicity against Herpes simplex virus 1 KOS infected HEL cells by trypan blue exclusion method", "assay_type": "cell-based", "conditions": "human, hel", "in_short": "as §3"}, "[9]": {"system": "HEL", "assay": "Cytotoxicity against Herpes simplex virus 2 G infected HEL cells by trypan blue exclusion method", "assay_type": "cell-based", "conditions": "human, hel", "in_short": "as §3"}, "[10]": {"system": "HEL", "assay": "Cytotoxicity against Vaccinia virus infected HEL cells by trypan blue exclusion method", "assay_type": "cell-based", "conditions": "human, hel", "in_short": "as §3"}, "[11]": {"system": "HEL", "assay": "Cytotoxicity against VSV infected HEL cells by trypan blue exclusion method", "assay_type": "cell-based", "conditions": "human, hel", "in_short": "as §3"}, "[12]": {"system": "HEL", "assay": "Cytotoxicity against acyclovir-sensitive Herpes simplex virus 1 KOS infected HEL cells by trypan blue exclusion method", "assay_type": "cell-based", "conditions": "human", "in_short": "as §3"}, "[13]": {"system": "Vero", "assay": "Cytotoxicity against PIV 3 infected african green monkey Vero cells by trypan blue exclusion method", "assay_type": "cell-based", "conditions": "chlorocebus sabaeus, vero", "in_short": "as §3"}, "[14]": {"system": "Vero", "assay": "Cytotoxicity against Reovirus 1 infected african green monkey Vero cells by trypan blue exclusion method", "assay_type": "cell-based", "conditions": "chlorocebus sabaeus, vero", "in_short": "as §3"}, "[15]": {"system": "Vero", "assay": "Cytotoxicity against Sindbis virus infected african green monkey Vero cells by trypan blue exclusion method", "assay_type": "cell-based", "conditions": "chlorocebus sabaeus, vero", "in_short": "as §3"}, "[16]": {"system": "Vero", "assay": "Cytotoxicity against Human coxsackievirus B4 infected african green monkey Vero cells by trypan blue exclusion method", "assay_type": "cell-based", "conditions": "chlorocebus sabaeus, vero", "in_short": "as §3"}, "[17]": {"system": "Vero", "assay": "Cytotoxicity against Punta Toro virus infected african green monkey Vero cells by trypan blue exclusion method", "assay_type": "cell-based", "conditions": "chlorocebus sabaeus, vero", "in_short": "as §3"}, "[18]": {"assay": "Cytotoxicity against Feline coronavirus infected cat CRFK cells by trypan blue exclusion method", "assay_type": "cell-based, Felis catus", "conditions": "crfk", "in_short": "as §3"}, "[19]": {"assay": "Cytotoxicity against Feline herpesvirus infected cat CRFK cells by trypan blue exclusion method", "assay_type": "cell-based, Felis catus", "conditions": "crfk", "in_short": "as §3"}, "[20]": {"system": "MDCK", "assay": "Cytotoxicity against Influenza A virus subtype H1N1 infected MDCK cells by trypan blue exclusion method", "assay_type": "cell-based, Canis lupus familiaris", "conditions": "dog"}, "[21]": {"system": "MDCK", "assay": "Cytotoxicity against Influenza A virus subtype H3N2 infected MDCK cells by trypan blue exclusion method", "assay_type": "cell-based, Canis lupus familiaris", "conditions": "dog"}, "[22]": {"system": "MDCK", "assay": "Cytotoxicity against Influenza B virus infected MDCK cells by trypan blue exclusion method", "assay_type": "cell-based, Canis lupus familiaris", "conditions": "dog"}, "[23]": {"assay": "Cytotoxicity against HIV1 3B-infected human MT4 cells by MTT assay", "assay_type": "cell-based", "conditions": "MT4 cells infected with HIV-1 3B", "in_short": "as §2"}, "[24]": {"system": "Coxsackievirus B4", "assay": "Antiviral activity against Human coxsackievirus B4 infected in human HeLa cells assessed as protection from virus-induced cytopathogenicity after 2 days by MTT assay", "assay_type": "functional, organism-based", "conditions": "Enterovirus B, 48 h"}, "[25]": {"system": "Mammalian orthoreovirus 1", "assay": "Antiviral activity against Reovirus 1 infected in african green monkey Vero cells assessed as protection from virus-induced cytopathogenicity after 6 to 7 days by MTT assay", "assay_type": "functional, organism-based", "conditions": "Mammalian orthoreovirus 1, Vero"}, "[26]": {"system": "Vesicular stomatitis virus", "assay": "Antiviral activity against VSV infected in human HeLa cells assessed as protection from virus-induced cytopathogenicity after 1 to 2 days by MTT assay", "assay_type": "functional, organism-based"}, "[27]": {"system": "Respiratory syncytial virus", "assay": "Antiviral activity against Respiratory syncytial virus infected in human HeLa cells assessed as protection from virus-induced cytopathogenicity after 4 days by MTT assay", "assay_type": "functional, organism-based", "conditions": "96 h"}, "[28]": {"system": "Human alphaherpesvirus 1", "assay": "Antiviral activity against Herpes simplex virus 1 KOS infected in HEL cells assessed as protection from virus-induced cytopathogenicity after 2 to 3 days by MTT assay", "assay_type": "functional, organism-based", "conditions": "Human alphaherpesvirus 1, KOS"}, "[29]": {"system": "Human alphaherpesvirus 2", "assay": "Antiviral activity against Herpes simplex virus 2 G infected in HEL cells assessed as protection from virus-induced cytopathogenicity after 2 to 3 days by MTT assay", "assay_type": "functional, organism-based", "conditions": "Human alphaherpesvirus 2, strain G"}, "[30]": {"system": "Vesicular stomatitis virus", "assay": "Antiviral activity against VSV infected in HEL cells assessed as protection from virus-induced cytopathogenicity after 1 to 2 days by MTT assay", "assay_type": "functional, organism-based"}, "[31]": {"system": "Human alphaherpesvirus 1", "assay": "Antiviral activity against acyclovir-sensitive Herpes simplex virus 1 KOS infected in HEL cells assessed as protection from virus-induced cytopathogenicity after 2 to 3 days by MTT assay", "assay_type": "functional, organism-based", "conditions": "Human alphaherpesvirus 1, KOS"}, "[32]": {"system": "Human respirovirus 3", "assay": "Antiviral activity against PIV 3 infected in african green monkey Vero cells assessed as protection from virus-induced cytopathogenicity after 6 to 7 days by MTT assay", "assay_type": "functional, organism-based", "conditions": "Human respirovirus 3, Vero"}, "[33]": {"system": "Sindbis virus", "assay": "Antiviral activity against Sindbis virus infected in african green monkey Vero cells assessed as protection from virus-induced cytopathogenicity after 2 to 3 days by MTT assay", "assay_type": "functional, organism-based"}, "[34]": {"system": "Coxsackievirus B4", "assay": "Antiviral activity against Human coxsackievirus B4 infected in african green monkey Vero cells assessed as protection from virus-induced cytopathogenicity after 2 days by MTT assay", "assay_type": "functional, organism-based", "conditions": "Enterovirus B, 48 h"}, "[35]": {"system": "Punta Toro virus", "assay": "Antiviral activity against Punta Toro virus infected in african green monkey Vero cells assessed as protection from virus-induced cytopathogenicity by MTT assay", "assay_type": "functional, organism-based"}, "[36]": {"system": "Feline coronavirus", "assay": "Antiviral activity against Feline coronavirus infected in cat CRFK cells assessed as protection from virus-induced cytopathogenicity by MTT assay", "assay_type": "functional, organism-based", "conditions": "Alphacoronavirus 1, CRFK"}, "[37]": {"system": "Felid alphaherpesvirus 1", "assay": "Antiviral activity against Feline herpesvirus infected in cat CRFK cells assessed as protection from virus-induced cytopathogenicity by MTT assay", "assay_type": "functional, organism-based", "conditions": "Felid alphaherpesvirus 1, CRFK"}, "[38]": {"system": "Influenza A virus", "assay": "Antiviral activity against Influenza A virus H1N1 infected in MDCK cells assessed as protection from virus-induced cytopathogenicity after 6 to 7 days by MTT assay", "assay_type": "functional, organism-based"}, "[39]": {"system": "Influenza A virus", "assay": "Antiviral activity against Influenza A virus H3N2 infected in MDCK cells assessed as protection from virus-induced cytopathogenicity after 6 to 7 days by MTT assay", "assay_type": "functional, organism-based"}, "[40]": {"system": "Influenza B virus", "assay": "Antiviral activity against Influenza B virus infected in MDCK cells assessed as protection from virus-induced cytopathogenicity after 6 to 7 days by MTT assay", "assay_type": "functional, organism-based"}}, "data": [{"smiles": "COc1cc(/C=C/C(=O)CC(=O)/C=C/c2ccc(OCCOC(=O)CCC(NC(=O)c3ccc(NCc4cnc5nc(N)[nH]c(=O)c5n4)cc3)C(=O)O)c(OC)c2)ccc1O", "note": "(stereo not given)", "values": [{"measurement": "IC50", "setting": "[1]", "value": 63, "unit": "nM"}, {"measurement": "IC50", "setting": "[2]", "value": 69, "unit": "nM"}, {"measurement": "CC50", "setting": "[3]", "value": "> 69", "unit": "nM"}, {"measurement": "Ratio CC50/IC50", "setting": "[4]", "value": "<1"}, {"measurement": "CC50", "setting": "[5]", "value": "> 119", "unit": "nM"}, {"measurement": "CC50", "setting": "[6]", "value": "> 119", "unit": "nM"}, {"measurement": "CC50", "setting": "[7]", "value": "> 119", "unit": "nM"}, {"measurement": "CC50", "setting": "[8]", "value": "> 119", "unit": "nM"}, {"measurement": "CC50", "setting": "[9]", "value": "> 119", "unit": "nM"}, {"measurement": "CC50", "setting": "[10]", "value": "> 119", "unit": "nM"}, {"measurement": "CC50", "setting": "[11]", "value": "> 119", "unit": "nM"}, {"measurement": "CC50", "setting": "[12]", "value": "> 119", "unit": "nM"}, {"measurement": "CC50", "setting": "[13]", "value": "> 119", "unit": "nM"}, {"measurement": "CC50", "setting": "[14]", "value": "> 119", "unit": "nM"}, {"measurement": "CC50", "setting": "[15]", "value": "> 119", "unit": "nM"}, {"measurement": "CC50", "setting": "[16]", "value": "> 119", "unit": "nM"}, {"measurement": "CC50", "setting": "[17]", "value": "> 119", "unit": "nM"}, {"measurement": "CC50", "setting": "[18]", "value": "> 119", "unit": "nM"}, {"measurement": "CC50", "setting": "[19]", "value": "> 119", "unit": "nM"}, {"measurement": "CC50", "setting": "[20]", "value": "> 119", "unit": "nM"}, {"measurement": "CC50", "setting": "[21]", "value": "> 119", "unit": "nM"}, {"measurement": "CC50", "setting": "[22]", "value": "> 119", "unit": "nM"}, {"measurement": "CC50", "setting": "[23]", "value": "> 63", "unit": "nM"}, {"measurement": "EC50", "setting": "[24]", "value": "> 119", "unit": "nM"}, {"measurement": "EC50", "setting": "[25]", "value": "> 119", "unit": "nM"}, {"measurement": "EC50", "setting": "[26]", "value": "> 119", "unit": "nM"}, {"measurement": "EC50", "setting": "[27]", "value": "> 119", "unit": "nM"}, {"measurement": "EC50", "setting": "[28]", "value": "> 119", "unit": "nM"}, {"measurement": "EC50", "setting": "[29]", "value": "> 119", "unit": "nM"}, {"measurement": "EC50", "setting": "[30]", "value": "> 119", "unit": "nM"}, {"measurement": "EC50", "setting": "[31]", "value": "> 119", "unit": "nM"}, {"measurement": "EC50", "setting": "[32]", "value": "> 119", "unit": "nM"}, {"measurement": "EC50", "setting": "[33]", "value": "> 119", "unit": "nM"}, {"measurement": "EC50", "setting": "[34]", "value": "> 119", "unit": "nM"}, {"measurement": "EC50", "setting": "[35]", "value": "> 119", "unit": "nM"}, {"measurement": "EC50", "setting": "[36]", "value": 78, "unit": "nM"}, {"measurement": "EC50", "setting": "[37]", "value": 105, "unit": "nM"}, {"measurement": "EC50", "setting": "[38]", "value": "> 119", "unit": "nM"}, {"measurement": "EC50", "setting": "[39]", "value": "> 119", "unit": "nM"}, {"measurement": "EC50", "setting": "[40]", "value": "> 119", "unit": "nM"}]}]}
